Test results: article PMC10390885 (Clinical Cancer Research, 2023)
“And” between values parts separate entries of the source, which are not always exact repeats. Equal entries are not always repeated. “Also recorded” adds a separate entry of the source. Where two headings read alike, the source gives them in different places.

Assays:
[1] = test system: ER; conditions: ER+ cell lines; preclinical studies; cited from earlier work
[2] = test system: ESR1 mutations in ctDNA; test: FACT next-generation sequencing ctDNA assay; assay type: in vivo, human; conditions: 1,400 mg; vs 52% pretreatment
[3] = test system: PIK3CA/AKT1 mutations in ctDNA; test: ctDNA BEAMing digital PCR, PIK3CA/AKT1 mutant allele frequency; assay type: in vivo, human; conditions: first postbaseline ctDNA sample (cycle 3 day 1 or end-of-treatment)
Method in brief: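 Hotspot mutations were measured in plasma ctDNA by BEAMing digital PCR: AKT1 E17K and PIK3CA C420R, E542K, E545G/K, Q546K, M1043I, H1047L/R/Y. Mutant allele fraction at baseline was compared with the first available post-baseline sample (cycle 3 day 1 or end of treatment) in paired samples.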

[4] = test system: ER; test: IHC of ER protein in baseline and on-treatment biopsies; assay type: in vivo, human; conditions: on-treatment (cycle 2 or 3, day 8) vs baseline biopsies
Method in brief: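 Baseline and on-treatment tumour biopsies (cycle 2 or 3, day 8) were stained for ER by IHC in one laboratory and scored by one pathologist. H-score (0–300) = 3×% strong-intensity nuclei + 2×% intermediate + 1×% weak nuclei among tumour cells. Paired samples only.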

[5] = test system: ESR1 mutant and wild-type patient-derived xenograft models of ER+ breast cancer; conditions: preclinical, cited from earlier work
[6] = test system: ER; conditions: preclinical studies; cited from earlier work
[7] = test system: ER+/HER2− advanced or metastatic breast cancer; test: Antitumor activity by RECIST v1.1; assay type: in vivo, human
[8] = test system: ER; test: [18F]-fluoroestradiol; assay type: in vivo, human; conditions: cycle 2 day 3 vs baseline; 9 patients with FES-avid disease; 600, 1,000, 1,400 mg
[9] = test system: postmenopausal women with ER+/HER2− locally advanced or metastatic breast cancer; test: Phase I safety: adverse events; assay type: in vivo, human
Method in brief: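 Oral tablets were given as a single lead-in dose on day −7, then once daily from day 1 in 28-day cycles. Escalation used a 3+3 design, starting at 600 mg/day with 400 mg steps, plus an expansion cohort at 1,400 mg/day. DLT window ran from day −7 through cycle 1 (35 days). AEs were graded by NCI CTCAE v4.0. All patients dosed on cycle 1 day 1 were included, summarised descriptively.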

[10] = test system: advanced ER-positive HER2-negative breast cancer; conditions: cited from earlier work
[11] = N = 42, considered related to study drug, any grade
[12] = N = 42, considered related to study drug, grade 3
[13] = N = 42, regardless of causality, any grade
[14] = N = 42, regardless of causality, grade 3

In the case of `CC/C(=C(/c1ccc(/C=C/C(=O)O)cc1)c1ccc2[nH]ncc2c1)c1ccc(F)cc1Cl` [GDC-0810, reference compound], the ER antagonist/agonist profile [1] is given as “partial agonism”.

For `CC1=C(c2cccc(O)c2)[C@H](c2ccc(OCCN3CC(CF)C3)cc2)Oc2ccc(O)cc21` [GDC-0927], the “Prevalence of ESR1 mutations in on-treatment samples” value [2] was 35%, the “Patients with decline in PIK3CA/AKT1 MAF” value [3] was 8 of 13 and the “Reduction in ER expression (ER protein, IHC), average” value [4] was “approximately 40%”. The ER antagonist/agonist profile [1] was “full antagonist profile”, the ER degradation [1] was “ER degradation in all ER^+ cell lines tested” and the “Tolerability at efficacious dose range” value ([5]; 10–100 mg/kg/day) was “well tolerated”. For the same compound, the “Antitumor activity in xenograft models” value ([5]; ER+ breast cancer xenograft models) was “induces tumor regression; also recorded: dose-dependent antitumor activity”, the “In vivo efficacious dose range” value [5] was 10 to 100 mg/kg/day and the “ER agonism in the uterus” value [6] was “lacked ER agonism”. The “Confirmed complete or partial responses” value ([7]; N = 42) was “no complete or partial responses; also recorded: no confirmed CRs or PRs”, the “Patients with confirmed best overall response of non-CR/PD” value ([7]; five patients, all at 1,400 mg) was 14% and the “Patients achieving clinical benefit” value ([7]; patients with baseline ctDNA ESR1 mutation(s), six of 22) was 27%. The “Patients achieving clinical benefit” value ([7]; patients without detectable baseline ctDNA ESR1 mutations, 6 of 20) was 30%, the “Reduction in FES uptake” value [8] was over 90% and the “AEs leading to withdrawal” value ([9]; N = 42) was “no reports and None”. The Deaths ([9]; N = 42) was “no deaths; also recorded: no reports”, the “Dose modifications due to AEs” value ([9]; N = 42) was “no dose modifications” and the “Grade 4 or grade 5 AEs” value ([9]; N = 42) was “no grade 4 or grade 5 AEs; also recorded: no grade 4 or 5 AEs”. For the same compound, the “Treatment-related serious adverse events (SAE)” value ([9]; N = 42) was “no reports”, the “Patients with any adverse events” value ([9]; N = 42, 600-1,400 mg once daily oral, regardless of causality, any grade) was 37 n (%) and 37 (88) n (%) and the Constipation [9, 11] was 6 n (%) and 6 (14) n (%). The Diarrhea [9, 11] was 5 n (%) and 5 (12) n (%), the Fatigue [9, 11] was 5 n (%) and 5 (12) n (%) and the Hot flush [9, 11] was 8 n (%) and 8 (19) n (%). The Nausea [9, 11] was 8 n (%) and 8 (19) n (%), the “Patients with at least one adverse event” value [9, 11] was 30 n (%) and 30 (71) n (%) and the “Total number of events” value [9, 11] was 109. For the same compound, the Constipation [9, 12] was 0 n (%), the Diarrhea [9, 12] was 0 n (%) and the Fatigue [9, 12] was 0 n (%). The Hot flush [9, 12] was 0 n (%), the Nausea [9, 12] was 0 n (%) and the “Patients with at least one adverse event” value [9, 12] was 0 n (%). For the same compound, the “Total number of events” value [9, 12] was 0, the Anemia [9, 13] was 6 n (%) and 6 (14) n (%) and the Arthralgia [9, 13] was 8 n (%) and 8 (19) n (%). The “Aspartate aminotransferase (AST) increased” value [9, 13] was 5 (12) n (%), the Asthenia [9, 13] was 5 (12) n (%) and the Back pain [9, 13] was 7 n (%) and 7 (17) n (%). For the same compound, the Constipation [9, 13] was 9 n (%) and 9 (21) n (%), the Cough [9, 13] was 5 (12) n (%) and the Diarrhea [9, 13] was 9 n (%) and 9 (21) n (%). For the same compound, the Fatigue [9, 13] was 8 n (%) and 8 (19) n (%), the Headache [9, 13] was 6 n (%) and 6 (14) n (%) and the Hot flush [9, 13] was 8 n (%) and 8 (19) n (%). The Nausea [9, 13] was 14 n (%) and 14 (33) n (%), the Pain in extremity [9, 13] was 5 (12) n (%) and the Vomiting [9, 13] was 7 n (%) and 7 (17) n (%). The Anemia [9, 14] was 0 n (%), the Arthralgia [9, 14] was 0 n (%) and the “Aspartate aminotransferase (AST) increased” value [9, 14] was 0 n (%). For the same compound, the Asthenia [9, 14] was 1 (2) n (%), the Back pain [9, 14] was 2 n (%) and 2 (5) n (%) and the Constipation [9, 14] was 0 n (%). The Cough [9, 14] was 0 n (%), the Diarrhea [9, 14] was 0 n (%) and the Fatigue [9, 14] was 0 n (%). For the same compound, the Headache [9, 14] was 0 n (%), the Hot flush [9, 14] was 0 n (%) and the Nausea [9, 14] was 0 n (%). For the same compound, the Pain in extremity [9, 14] was 0 n (%), the “Patients with any adverse events” value [9, 14] was 9 (21) n (%) and the Vomiting [9, 14] was 0 n (%). The “Patients with AEs that led to dose interruptions” value ([9]; N = 42, seven patients) was 17%, the “Patients with at least one SAE considered unrelated to GDC-0927” value ([9]; N = 42, seven patients) was 17% and the “Patients with AEs of special interest (grade 2 deep vein thrombosis, grade 2 jugular vein thrombosis)” value ([9]; N = 42, two patients, both considered unrelated) was 5%. For the same compound, the DLTs ([9]; day −7 through first cycle (35 days), 600-1,400 mg/day) was “no reports of DLTs” and the MTD ([9]; oral once daily, doses up to the MAD of 1,400 mg/day) was “not reached”.

In the case of `C[C@@H]1Cc2c(ccc3[nH]ncc23)[C@@H](c2ccc(NC3CN(CCCF)C3)cn2)N1CC(F)(F)F` [camizestrant], the “Median PFS” value ([10]; SERENA-2, camizestrant 75 mg) is listed as 7.2 months and the “Median PFS” value ([10]; SERENA-2, camizestrant 150 mg) is listed as 7.7 months.

For `C[C@]12CC[C@@H]3c4ccc(O)cc4C[C@@H](CCCCCCCCC[S+]([O-])CCCC(F)(F)C(F)(F)F)[C@H]3[C@@H]1CC[C@@H]2O` (stereo partly drawn) [fulvestrant], the “Median PFS” value ([10]; SERENA-2, patients treated with fulvestrant) is given as 3.7 months.
